STAT3 blocker: reduces IL-6 driven STAT3 reporter signal; U3A cells, IL-6 STAT3-luciferase reporter, luminescence; host cell line lacks STAT1; inhibition, % at 5.5 µM; 190,000 tested, 0.89% active; AID 862;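 active means inhibition above the mean inhibition across all screened compounds plus 3 SD, cut at about 44% in these data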
NF-kB neuron act: NF-kB expression increase, human neuronal cells | NF-kB reporter expression; hits give high values | fold change at 12.5 µM | 190,000 tested, 1.6% active | AID 1239; in the data active means fold change above about 3.3
STAT3 act: STAT3 signaling activation; activation (% of control), % at 5.6 µM; U3A cells, IL-6 STAT3-luciferase reporter, luminescence; 100% = signal with IL-6 EC80 alone; 190,000 tested, 0.91% active;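 active means activation above the screen-wide mean of compound activation plus 3 SD, cut at about 130% in these data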
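Material: human STAT1-deficient U3A cells with stable STAT3-luciferase reporter / Probe or stimulus: IL-6 stimulus at 33 ng/mL final / Schedule: 1 h compound pre-exposure, 6 h IL-6 stimulation, 37 °C / Technique: luminescence / Read-out basis: percent of IL-6-only median luminescence / Control set: IL-6-only high control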
STAT1 blocker: reduces IFN-gamma driven STAT1 reporter signal | NIH 3T3 STAT1-luciferase reporter, luminescence | inhibition, % at 5.5 µM | 200,000 tested, 0.35% active;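 active means inhibition above a set limit, the mean inhibition across all tested compounds plus 3 SD, cut at about 34% in these data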
STAT1 activator: activators of IFN-gamma induced STAT1 signaling. activation (% of control), % at 5.5 µM. NIH 3T3 STAT1-luciferase reporter, luminescence; 100% = IFN-gamma alone, no compound. 200,000 tested, 2.6% active;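 active means activation above the screen-wide mean activation plus 3 SD, cut at about 130% in these data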
APP 5'UTR act: APP 5'UTR luciferase reporter activation | SH-SY5Y APP 5'UTR luciferase reporter, luminescence; zero percent = DMSO vehicle wells | activation, % at 2 µM | 190,000 tested, 1% active | AID 1276;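 active means activation above a set limit, based on mean plus 3 SD of controls, cut at about 140% in these data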
Large screens that a line does not name were inactive. An excerpt weighted towards active compounds, which were near 5.1% of everything screened.

Cn1c(NCc2c[nH]c3ccccc23)nc2ccccc21	NF-kB neuron act 3.3, STAT3 act 141, STAT1 activator 139
CN(C)/C=C1/N=C(c2ccccc2)OC1=O	none
CCCOc1ccc(C(=O)Nc2ccc(C)cc2[N+](=O)[O-])cc1	none
O=C(/C=C/c1ccccc1Cl)c1ccccc(=O)c1O	NF-kB neuron act 26
Cc1nc2c(Cl)cccc2[nH]1	STAT3 act 133 (no result: APP 5'UTR act)
Cn1nc(-c2ccc(Cl)cc2)c2cc(C(=O)N3CCCC3)sc21	none
COc1cc(NC(=O)/C=C/c2ccccc2[N+](=O)[O-])cc(OC)c1	none
Oc1c(C=C2N=c3ccccc3=N2)sc(=S)n1C1CCCCC1	none
O=C(c1ccc(NS(=O)(=O)c2cccc3cccnc23)cc1)N1CCCCC1	none
O=C(NC1CCCC1)c1cccc(Cn2cc([N+](=O)[O-])cn2)c1	none
Cc1[nH]n(-c2cccc(Cl)c2)c(=O)c1C=NC12CN3CN(CN(C3)C1)C2	none
CSc1ccc(/C=C/C(=O)c2ccc(O)cc2)cc1	NF-kB neuron act 3.35
COc1ccc(OCC(=O)Nc2ccc(N3CCN(C(=O)c4ccco4)CC3)cc2)cc1	none
Cn1c(-c2ccc(F)cc2)cnc1SCC(=O)N1CCCCC1	NF-kB neuron act 3.92, STAT1 activator 138.5
CCOCCCNC(=O)c1cccs1	none
COc1cccc(C2=Nn3c(nnc3-c3ccccc3O)SC2)c1	none
N#C/C(=C\c1ccc(OCc2ccc(C(=O)O)cc2)cc1)C(=O)N1CCOCC1	STAT3 blocker 89.1, NF-kB neuron act 7.01, STAT1 blocker 69.2
Nc1cc(C(=O)c2ccccc2)ccc1[N+](=O)[O-]	none
CCOc1ccc(NC(=O)Nc2ccc(Br)cn2)cc1	STAT1 activator 145
O=C(Nc1ccon1)c1cc2c(s1)CCCCCC2	STAT1 activator 141
CCN1/C(=C/C(C)=C/c2sc3ccccc3[n+]2CC)Sc2ccccc21	STAT3 blocker 95.9, STAT1 blocker 45.1
COc1ccc(-c2noc(CN(C)S(=O)(=O)c3ccc(Cl)cc3)n2)cc1OC	none
Cc1[nH]n(-c2cccc(Cl)c2)c(=O)c1C=NCc1ccco1	NF-kB neuron act 6.74, APP 5'UTR act 144.6
COC(=O)c1sccc1NC(=O)Nc1cccc(C(C)=O)c1	none
CCN(CC)c1ccc(/C=N/N2CCN(Cc3ccccc3)CC2)c(O)c1	none
COc1cc(C(=O)Oc2ccccc2/C=N/NC(=O)c2ccc(Cl)cc2)cc(OC)c1OC	STAT1 activator 131
Cc1cccc(-c2noc(-c3ccc(Cl)cc3[N+](=O)[O-])n2)c1	NF-kB neuron act 5.3, APP 5'UTR act 178
COc1ccc(C(=O)NC2CCN(C(=O)NC3CCCCC3)CC2)cc1	none
CCC(=O)Nc1cccc(-c2cnc3ccccc3n2)c1	STAT1 activator 129
COc1ccc(/C=C/C(=O)OCc2cccc([N+](=O)[O-])c2)cc1	none
O=C(/C=C/c1ccccc1)NCCC1=CCCCC1	STAT1 activator 148.0
CCC(C)(C)n1nnnc1C(c1cccnc1)N1CCCc2ccccc21 (centres undefined)	none
CC1(C)Cc2nc3sc4c(=O)[nH]cnc4c3cc2CS1	none
O=C(Nc1ccc2ccccc2c1)c1cnccn1	NF-kB neuron act 6.53, APP 5'UTR act 156.6

Screening data deposited in PubChem BioAssay by several laboratories.
